Assay results taken from ChEMBL document CHEMBL1129566 (J Med Chem, 1996).
Values after ≈ are worked out from the molar mass of the structure shown.

Experiments:
Format in all cases: functional
Streptococcus pneumoniae [1] = assay: Minimum inhibitory concentration for antibacterial activity against Streptococcus pneumoniae Q19 (pen s)
In short: (§1)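 Two-fold agar dilution on Mueller-Hinton agar. Overnight broth cultures diluted in fresh broth to […]; 10⁴ CFU/spot applied by inoculating apparatus onto plates with graded drug concentrations. Incubated 18 h at 37 °C; MIC taken as the lowest concentration giving complete growth inhibition.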

Enterococcus faecalis = assay: In vitro minimum inhibitory concentration required to produce antibacterial activity against Enterococcus faecalis ATCC 29212; in short: as §1
Staphylococcus aureus [2] = assay: In vitro minimum inhibitory concentration required to produce antibacterial activity against Staphylococcus aureus 743 MRSA; in short: as §1
Escherichia coli = assay: In vitro minimum inhibitory concentration required to produce antibacterial activity against Escherichia coli 25922; in short: as §1
Staphylococcus aureus [3] = assay: In vitro minimum inhibitory concentration required to produce antibacterial activity against Staphylococcus aureus 887MSSA; in short: as §1
Enterobacter cloacae = assay: In vitro minimum inhibitory concentration required to produce antibacterial activity against Enterobacter cloacae 908SSI; in short: as §1
Citrobacter freundii = assay: In vitro minimum inhibitory concentration required to produce antibacterial activity against Citrobacter freundii 902; in short: as §1
Pseudomonas aeruginosa = assay: In vitro minimum inhibitory concentration required to produce antibacterial activity against Pseudomonas aeruginosa ATCC 27853; in short: as §1
Streptococcus pneumoniae [4] = assay: In vitro minimum inhibitory concentration required to produce antibacterial activity against Streptococcus pneumoniae 1/37(pen r); in short: as §1

MIC (Streptococcus pneumoniae [1])	MIC (Enterococcus faecalis)	MIC (Staphylococcus aureus [2])	MIC (Escherichia coli)	MIC (Staphylococcus aureus [3])	MIC (Enterobacter cloacae)	MIC (Citrobacter freundii)	MIC (Pseudomonas aeruginosa)	MIC (Streptococcus pneumoniae [4])	Structure (SMILES)
0.12 µg/mL (≈ 0.222 µM)	0.5 µg/mL (≈ 0.923 µM)	8 µg/mL (≈ 14.8 µM)	≤ 0.12 µg/mL	1 µg/mL (≈ 1.85 µM)	≤ 0.12 µg/mL	≤ 0.12 µg/mL	16 µg/mL (≈ 29.5 µM)	2 µg/mL (≈ 3.69 µM)	Nc1nc(/C(=N/O)C(=O)N[C@@H]2C(=O)N3C(C(=O)O)=C(/C=C4\CCN(c5cccnc5)C4=O)CS[C@H]23)cs1
0.03 µg/mL (≈ 0.0579 µM)	1 µg/mL (≈ 1.93 µM)	16 µg/mL (≈ 30.9 µM)	0.12 µg/mL (≈ 0.231 µM)	1 µg/mL (≈ 1.93 µM)	0.25 µg/mL (≈ 0.482 µM)	0.12 µg/mL (≈ 0.231 µM)	16 µg/mL (≈ 30.9 µM)	1 µg/mL (≈ 1.93 µM)	Nc1nc(/C(=N/O)C(=O)N[C@@H]2C(=O)N3C(C(=O)O)=C(/C=C4\CCN(CC5CC5)C4=O)CS[C@H]23)cs1
≤ 0.06 µg/mL	1 µg/mL (≈ 1.71 µM)	8 µg/mL (≈ 13.7 µM)	2 µg/mL (≈ 3.42 µM)	1 µg/mL (≈ 1.71 µM)	4 µg/mL (≈ 6.84 µM)	2 µg/mL (≈ 3.42 µM)	> 32 µg/mL	1 µg/mL (≈ 1.71 µM)	COc1cccc(CN2CC/C(=C\C3=C(C(=O)O)N4C(=O)[C@@H](NC(=O)/C(=N\O)c5csc(N)n5)[C@H]4SC3)C2=O)c1
≤ 0.06 µg/mL	1 µg/mL (≈ 1.98 µM)	16 µg/mL (≈ 31.7 µM)	≤ 0.06 µg/mL	1 µg/mL (≈ 1.98 µM)	0.25 µg/mL (≈ 0.495 µM)	≤ 0.06 µg/mL	16 µg/mL (≈ 31.7 µM)	1 µg/mL (≈ 1.98 µM)	C=CCN1CC/C(=C\C2=C(C(=O)O)N3C(=O)[C@@H](NC(=O)/C(=N\O)c4csc(N)n4)[C@H]3SC2)C1=O
≤ 0.06 µg/mL	0.5 µg/mL (≈ 0.873 µM)	16 µg/mL (≈ 27.9 µM)	0.25 µg/mL (≈ 0.437 µM)	2 µg/mL (≈ 3.49 µM)	0.25 µg/mL (≈ 0.437 µM)	0.12 µg/mL (≈ 0.21 µM)	32 µg/mL (≈ 55.9 µM)	2 µg/mL (≈ 3.49 µM)	Nc1nc(/C(=N/O)C(=O)N[C@@H]2C(=O)N3C(C(=O)O)=C(/C=C4\CCN(c5ccc(O)c(O)c5)C4=O)CS[C@H]23)cs1
0.03 µg/mL (≈ 0.0595 µM)	1 µg/mL (≈ 1.98 µM)	8 µg/mL (≈ 15.9 µM)	≤ 0.06 µg/mL	1 µg/mL (≈ 1.98 µM)	0.12 µg/mL (≈ 0.238 µM)	0.12 µg/mL (≈ 0.238 µM)	8 µg/mL (≈ 15.9 µM)	2 µg/mL (≈ 3.96 µM)	Nc1nc(/C(=N/O)C(=O)N[C@@H]2C(=O)N3C(C(=O)O)=C(/C=C4\CCN(C5CC5)C4=O)CS[C@H]23)cs1
≤ 0.06 µg/mL	16 µg/mL (≈ 26.6 µM)	4 µg/mL (≈ 6.64 µM)	2 µg/mL (≈ 3.32 µM)	8 µg/mL (≈ 13.3 µM)	4 µg/mL (≈ 6.64 µM)	4 µg/mL (≈ 6.64 µM)	16 µg/mL (≈ 26.6 µM)	1 µg/mL (≈ 1.66 µM)	CC(C)CO/N=C(\C(=O)N[C@@H]1C(=O)N2C(C(=O)O)=C(/C=C3\CCN(CC(F)(F)F)C3=O)CS[C@H]12)c1csc(N)n1
0.06 µg/mL (≈ 0.111 µM)	0.25 µg/mL (≈ 0.462 µM)	8 µg/mL (≈ 14.8 µM)	0.25 µg/mL (≈ 0.462 µM)	0.5 µg/mL (≈ 0.925 µM)	0.5 µg/mL (≈ 0.925 µM)	0.25 µg/mL (≈ 0.462 µM)	16 µg/mL (≈ 29.6 µM)	2 µg/mL (≈ 3.7 µM)	Nc1nc(/C(=N/O)C(=O)N[C@@H]2C(=O)N3C(C(=O)O)=C(/C=C4\CCN(c5ccccc5)C4=O)CS[C@H]23)cs1
0.12 µg/mL (≈ 0.23 µM)	8 µg/mL (≈ 15.3 µM)	> 32 µg/mL	0.12 µg/mL (≈ 0.23 µM)	16 µg/mL (≈ 30.6 µM)	8 µg/mL (≈ 15.3 µM)	2 µg/mL (≈ 3.83 µM)	> 32 µg/mL	2 µg/mL (≈ 3.83 µM)	Nc1nc(/C(=N/O)C(=O)N[C@@H]2C(=O)N3C(C(=O)O)=C(/C=C4\CCN(CC(=O)O)C4=O)CS[C@H]23)cs1
≤ 0.06 µg/mL	0.5 µg/mL (≈ 0.876 µM)	8 µg/mL (≈ 14 µM)	0.5 µg/mL (≈ 0.876 µM)	1 µg/mL (≈ 1.75 µM)	1 µg/mL (≈ 1.75 µM)	0.5 µg/mL (≈ 0.876 µM)	> 32 µg/mL	0.5 µg/mL (≈ 0.876 µM)	COc1cccc(N2CC/C(=C\C3=C(C(=O)O)N4C(=O)[C@@H](NC(=O)/C(=N\O)c5csc(N)n5)[C@H]4SC3)C2=O)c1
0.25 µg/mL (≈ 0.495 µM)	16 µg/mL (≈ 31.7 µM)	16 µg/mL (≈ 31.7 µM)	0.5 µg/mL (≈ 0.991 µM)	1 µg/mL (≈ 1.98 µM)	1 µg/mL (≈ 1.98 µM)	0.5 µg/mL (≈ 0.991 µM)	> 32 µg/mL	2 µg/mL (≈ 3.96 µM)	Nc1nc(/C(=N/O)C(=O)N[C@@H]2C(=O)N3C(C(=O)O)=C(/C=C4/CCN(C5CC5)C4=O)CS[C@H]23)cs1
≤ 0.06 µg/mL	32 µg/mL (≈ 54.6 µM)	4 µg/mL (≈ 6.82 µM)	1 µg/mL (≈ 1.7 µM)	4 µg/mL (≈ 6.82 µM)	4 µg/mL (≈ 6.82 µM)	2 µg/mL (≈ 3.41 µM)	8 µg/mL (≈ 13.6 µM)	0.5 µg/mL (≈ 0.852 µM)	C=CCO/N=C(\C(=O)N[C@@H]1C(=O)N2C(C(=O)O)=C(/C=C3\CCN(CC(F)(F)F)C3=O)CS[C@H]12)c1csc(N)n1
0.06 µg/mL (≈ 0.129 µM)	2 µg/mL (≈ 4.31 µM)	8 µg/mL (≈ 17.2 µM)	≤ 0.06 µg/mL	1 µg/mL (≈ 2.15 µM)	0.5 µg/mL (≈ 1.08 µM)	0.5 µg/mL (≈ 1.08 µM)	> 16 µg/mL	2 µg/mL (≈ 4.31 µM)	Nc1nc(/C(=N/O)C(=O)N[C@@H]2C(=O)N3C(C(=O)O)=C(/C=C4\CCNC4=O)CS[C@H]23)cs1
